ChEMBL document CHEMBL4184148 (Bioorg Med Chem Lett, 2017)

Legend:
[1] = target: Serine/threonine-protein kinase MARK2 (Homo sapiens) (UniProt Q7KZI7); assay: Binding affinity to wild-type human partial length MARK2 (M1 to R450 residues) expressed in Escherichia coli BL21 at 1 uM by Kinomescan method relative to control
[2] = target: Ephrin type-A receptor 6 (Homo sapiens) (UniProt Q9UF33); assay: Binding affinity to wild-type human partial length EPHA6 (Y700 to E1046 residues) expressed in Escherichia coli BL21 at 1 uM by Kinomescan method relative to control
[3] = target: Serine/threonine-protein kinase LATS1 (Homo sapiens) (UniProt O95835); assay: Binding affinity to wild-type human partial length LATS1 (Q678 to V1130 residues) expressed in Escherichia coli BL21 at 1 uM by Kinomescan method relative to control
[4] = target: Serine/threonine-protein kinase MAK (Homo sapiens) (UniProt P20794); assay: Binding affinity to wild-type human partial length MAK (M1 to P314 residues) expressed in Escherichia coli BL21 at 1 uM by Kinomescan method relative to control
[5] = target: Death-associated protein kinase 3 (Homo sapiens) (UniProt O43293); assay: Binding affinity to wild-type human partial length DAPK3 (M1 to A277 residues) expressed in Escherichia coli BL21 at 1 uM by Kinomescan method relative to control
[6] = target: Leucine-rich repeat serine/threonine-protein kinase 2 (Homo sapiens, UniProt Q5S007); assay: Inhibition of recombinant GST-tagged human LRRK2 (970 to 2527 residues) catalytic domain expressed in baculovirus expression system by ADAPTA assay
[7] = target: Cyclin-dependent kinase 15 (Homo sapiens) (UniProt Q96Q40); assay: Binding affinity to wild-type human full length PFTAIRE2 (M1 to W384 residues) expressed in Escherichia coli BL21 at 1 uM by Kinomescan method relative to control
In short: (§1)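 Kinome-wide competition binding panel run by an outside provider, with each compound tested at a single concentration. Activity is read against the kinase panel.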

[8] = test system: Receptor-type tyrosine-protein kinase FLT3 (Homo sapiens), P36888 [R834Q]; assay: Binding affinity to human partial length FLT3 R834Q mutant (V592 to Y969 residues) expressed in HEK293 cells at 1 uM by Kinomescan method relative to control; format: cell-based
[9] = target: Serine/threonine-protein kinase 32B (Homo sapiens) (UniProt Q9NY57); assay: Binding affinity to wild-type human full length YANK2 (M1 to S414 residues) expressed in Escherichia coli BL21 at 1 uM by Kinomescan method relative to control; in short: as §1
[10] = target: TGF-beta receptor type-2 (Homo sapiens) (UniProt P37173); assay: Binding affinity to wild-type human partial length TGFBR2 (I218 to K567 residues) expressed in Escherichia coli BL21 at 1 uM by Kinomescan method relative to control
[11] = target: Serine/threonine-protein kinase Nek5 (Homo sapiens) (UniProt Q6P3R8); assay: Binding affinity to wild-type human partial length NEK5 (M1 to M279 residues) expressed in Escherichia coli BL21 at 1 uM by Kinomescan method relative to control
[12] = target: NT-3 growth factor receptor (Homo sapiens) (UniProt Q16288); assay: Binding affinity to wild-type human partial length TRKC (Q531 to G825 residues) expressed in HEK293 cells at 1 uM by Kinomescan method relative to control; format: cell-based
[13] = target: Serine/threonine-protein kinase 25 (Homo sapiens) (UniProt O00506); assay: Binding affinity to wild-type human partial length YSK1 (V14 to H295 residues) expressed in Escherichia coli BL21 at 1 uM by Kinomescan method relative to control
[14] = target: Serine/threonine-protein kinase Nek9 (Homo sapiens) (UniProt Q8TD19); assay: Binding affinity to wild-type human partial length NEK9 (P32 to R328 residues) expressed in Escherichia coli BL21 at 1 uM by Kinomescan method relative to control
[15] = test system: Epidermal growth factor receptor (Homo sapiens), P00533 [L861Q]; assay: Binding affinity to human partial length EGFR L861Q mutant (R669 to V1011 residues) expressed in Escherichia coli BL21 at 1 uM by Kinomescan method relative to control
[16] = target: Fibroblast growth factor receptor 3 (Homo sapiens) (UniProt P22607); assay: Binding affinity to wild-type human partial length FGFR3 (R442 to S771 residues) expressed in Escherichia coli BL21 at 1 uM by Kinomescan method relative to control
[17] = target: Non-receptor tyrosine-protein kinase TYK2 (Homo sapiens) (UniProt P29597); assay: Binding affinity to wild-type human partial length TYK2 JH1 catalytic domain (V877 to C1187 residues) expressed in HEK293 cells at 1 uM by Kinomescan method relative to control; format: cell-based
[18] = target: Mitogen-activated protein kinase kinase kinase 12 (DLK) (Homo sapiens) (UniProt Q12852); assay: Binding affinity to wild-type human full length DLK (M1 to P859 residues) expressed in HEK293 cells at 1 uM by Kinomescan method relative to control
[19] = target: MAP kinase-interacting serine/threonine-protein kinase 1 (Homo sapiens) (UniProt Q9BUB5); assay: Binding affinity to wild-type human full length MKNK1 (M1 to L424 residues) expressed in HEK293 cells at 1 uM by Kinomescan method relative to control; format: cell-based
In short: (§2)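 Run as one kinome-wide competition binding panel with each compound at a single fixed concentration. Results were plotted as a kinome-wide selectivity map.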

[20] = target: Serine/threonine-protein kinase NIM1 (Homo sapiens) (UniProt Q8IY84); assay: Binding affinity to wild-type human partial length NIM1 (Q44 to N355 residues) expressed in HEK293 cells at 1 uM by Kinomescan method relative to control; format: cell-based
[21] = target: Serine/threonine-protein kinase STK11 (Homo sapiens) (UniProt Q15831); assay: Binding affinity to wild-type human full length LKB1 (M1 to Q433 residues) expressed in Escherichia coli BL21 at 1 uM by Kinomescan method relative to control; in short: as §2
[22] = target: Ribosomal protein S6 kinase alpha-4 (Homo sapiens) (UniProt O75676); assay: Binding affinity to wild-type human partial length C-terminal RPS6KA4 kinase domain 2 (M375 to T705 residues) expressed in HEK293 cells at 1 uM by Kinomescan method relative to control; format: cell-based
[23] = target: MAP kinase-activated protein kinase 5 (Homo sapiens) (UniProt Q8IW41); assay: Binding affinity to wild-type human partial length MAPKAPK5 (M1 to D322 residues) expressed in HEK293 cells at 1 uM by Kinomescan method relative to control; format: cell-based
[24] = target: Serine/threonine-protein kinase 36 (Homo sapiens) (UniProt Q9NRP7); assay: Binding affinity to wild-type human partial length STK36 (M1 to T271 residues) expressed in Escherichia coli BL21 at 1 uM by Kinomescan method relative to control
[25] = target: Ribosomal protein S6 kinase alpha-1 (Homo sapiens) (UniProt Q15418); assay: Binding affinity to wild-type human partial length N-terminal RSK1 Kinase domain 1 (M1 to E388 residues) expressed in Escherichia coli BL21 at 1 uM by Kinomescan method relative to control
Chain of Ribosomal protein S6 kinase alpha-1 (Homo sapiens) (Q15418 whole entry, the tested form may be a part): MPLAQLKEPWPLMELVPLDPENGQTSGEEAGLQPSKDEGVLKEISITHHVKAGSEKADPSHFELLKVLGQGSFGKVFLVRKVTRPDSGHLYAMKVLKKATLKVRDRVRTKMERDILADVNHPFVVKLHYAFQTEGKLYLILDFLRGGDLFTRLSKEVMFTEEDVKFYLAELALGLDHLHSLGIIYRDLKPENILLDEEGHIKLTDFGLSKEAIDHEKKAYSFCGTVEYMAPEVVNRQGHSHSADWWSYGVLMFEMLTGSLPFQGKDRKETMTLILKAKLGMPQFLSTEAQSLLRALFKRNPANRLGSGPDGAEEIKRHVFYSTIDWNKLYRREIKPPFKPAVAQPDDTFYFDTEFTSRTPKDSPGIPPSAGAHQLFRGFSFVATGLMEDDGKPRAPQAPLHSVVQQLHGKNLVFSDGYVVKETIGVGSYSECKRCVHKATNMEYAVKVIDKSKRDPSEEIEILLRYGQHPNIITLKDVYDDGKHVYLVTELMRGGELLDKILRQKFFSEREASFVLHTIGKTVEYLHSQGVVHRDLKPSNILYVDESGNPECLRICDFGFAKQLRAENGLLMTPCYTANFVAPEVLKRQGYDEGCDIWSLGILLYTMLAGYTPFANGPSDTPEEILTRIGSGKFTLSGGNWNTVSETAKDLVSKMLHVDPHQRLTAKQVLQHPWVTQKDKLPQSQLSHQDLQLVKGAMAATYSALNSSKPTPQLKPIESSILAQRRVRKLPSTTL

Chain of Mitogen-activated protein kinase kinase kinase 12 (DLK) (Homo sapiens) (Q12852 whole entry, looked up, the tested form may be a part): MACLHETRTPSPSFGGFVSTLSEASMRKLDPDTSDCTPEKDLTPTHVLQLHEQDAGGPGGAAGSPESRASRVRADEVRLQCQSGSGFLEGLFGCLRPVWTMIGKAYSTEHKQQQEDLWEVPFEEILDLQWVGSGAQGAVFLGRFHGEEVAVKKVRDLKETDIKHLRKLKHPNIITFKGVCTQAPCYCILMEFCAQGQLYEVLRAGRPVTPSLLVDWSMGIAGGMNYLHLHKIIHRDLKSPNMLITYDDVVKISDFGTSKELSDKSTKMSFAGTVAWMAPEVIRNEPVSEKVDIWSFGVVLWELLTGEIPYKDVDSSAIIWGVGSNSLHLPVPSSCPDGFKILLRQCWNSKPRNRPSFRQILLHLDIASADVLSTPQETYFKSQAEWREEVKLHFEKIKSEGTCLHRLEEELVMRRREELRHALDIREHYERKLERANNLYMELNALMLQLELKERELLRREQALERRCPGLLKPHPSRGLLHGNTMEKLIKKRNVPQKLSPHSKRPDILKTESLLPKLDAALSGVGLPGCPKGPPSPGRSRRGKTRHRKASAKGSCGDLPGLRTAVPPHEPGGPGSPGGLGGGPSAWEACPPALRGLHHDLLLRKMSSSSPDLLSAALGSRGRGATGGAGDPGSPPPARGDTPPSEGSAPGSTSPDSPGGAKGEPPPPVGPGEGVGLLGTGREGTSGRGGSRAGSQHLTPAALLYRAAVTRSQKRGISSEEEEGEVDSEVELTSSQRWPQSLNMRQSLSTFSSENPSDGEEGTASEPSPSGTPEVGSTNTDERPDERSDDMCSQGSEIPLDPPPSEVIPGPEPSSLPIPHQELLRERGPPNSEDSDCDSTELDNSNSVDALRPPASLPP
Chain of Fibroblast growth factor receptor 3 (Homo sapiens) (P22607 23-806 limits assumed): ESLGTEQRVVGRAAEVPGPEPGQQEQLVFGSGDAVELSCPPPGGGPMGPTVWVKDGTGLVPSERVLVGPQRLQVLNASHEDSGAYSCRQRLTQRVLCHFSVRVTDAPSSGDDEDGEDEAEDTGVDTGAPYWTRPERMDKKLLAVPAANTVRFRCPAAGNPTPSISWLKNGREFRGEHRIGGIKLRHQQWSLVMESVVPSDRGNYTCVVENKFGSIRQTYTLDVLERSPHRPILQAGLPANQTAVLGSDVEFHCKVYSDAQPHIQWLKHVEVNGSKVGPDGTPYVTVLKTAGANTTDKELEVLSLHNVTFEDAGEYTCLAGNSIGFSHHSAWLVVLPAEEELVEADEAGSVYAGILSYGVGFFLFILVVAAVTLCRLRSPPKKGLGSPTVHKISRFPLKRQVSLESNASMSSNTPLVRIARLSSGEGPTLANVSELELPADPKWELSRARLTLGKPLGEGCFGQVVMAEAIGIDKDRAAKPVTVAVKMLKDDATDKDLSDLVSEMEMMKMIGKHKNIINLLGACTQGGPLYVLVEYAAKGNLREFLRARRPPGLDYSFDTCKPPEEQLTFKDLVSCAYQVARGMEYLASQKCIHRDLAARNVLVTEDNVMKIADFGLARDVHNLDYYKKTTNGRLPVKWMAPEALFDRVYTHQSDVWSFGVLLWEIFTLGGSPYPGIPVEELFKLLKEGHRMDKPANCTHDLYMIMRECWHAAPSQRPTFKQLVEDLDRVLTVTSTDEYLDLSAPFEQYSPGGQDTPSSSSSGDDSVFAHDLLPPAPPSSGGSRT
Chain of Serine/threonine-protein kinase MARK2 (Homo sapiens) (Q7KZI7 whole entry, the tested form may be a part): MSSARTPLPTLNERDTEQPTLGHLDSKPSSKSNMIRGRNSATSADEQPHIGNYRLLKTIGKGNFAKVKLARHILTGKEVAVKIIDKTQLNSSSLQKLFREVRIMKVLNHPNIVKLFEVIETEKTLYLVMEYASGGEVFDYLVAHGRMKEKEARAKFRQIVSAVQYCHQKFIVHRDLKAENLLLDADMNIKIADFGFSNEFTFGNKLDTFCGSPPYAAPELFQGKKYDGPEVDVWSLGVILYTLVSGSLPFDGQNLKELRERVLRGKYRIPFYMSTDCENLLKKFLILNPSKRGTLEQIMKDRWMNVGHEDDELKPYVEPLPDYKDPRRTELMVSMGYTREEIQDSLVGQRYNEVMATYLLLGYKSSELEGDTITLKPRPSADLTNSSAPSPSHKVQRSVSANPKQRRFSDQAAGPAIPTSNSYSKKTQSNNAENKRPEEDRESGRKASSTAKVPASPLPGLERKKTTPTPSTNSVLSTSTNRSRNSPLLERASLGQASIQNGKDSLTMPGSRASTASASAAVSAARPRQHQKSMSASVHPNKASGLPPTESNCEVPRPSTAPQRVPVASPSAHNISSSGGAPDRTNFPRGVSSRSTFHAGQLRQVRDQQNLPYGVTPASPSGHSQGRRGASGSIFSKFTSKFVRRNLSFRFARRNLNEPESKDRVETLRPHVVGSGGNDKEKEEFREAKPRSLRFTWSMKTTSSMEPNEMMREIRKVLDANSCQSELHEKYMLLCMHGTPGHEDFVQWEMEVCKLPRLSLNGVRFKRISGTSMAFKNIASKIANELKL
Chain of Ribosomal protein S6 kinase alpha-4 (Homo sapiens) (O75676 whole entry, looked up, the tested form may be a part): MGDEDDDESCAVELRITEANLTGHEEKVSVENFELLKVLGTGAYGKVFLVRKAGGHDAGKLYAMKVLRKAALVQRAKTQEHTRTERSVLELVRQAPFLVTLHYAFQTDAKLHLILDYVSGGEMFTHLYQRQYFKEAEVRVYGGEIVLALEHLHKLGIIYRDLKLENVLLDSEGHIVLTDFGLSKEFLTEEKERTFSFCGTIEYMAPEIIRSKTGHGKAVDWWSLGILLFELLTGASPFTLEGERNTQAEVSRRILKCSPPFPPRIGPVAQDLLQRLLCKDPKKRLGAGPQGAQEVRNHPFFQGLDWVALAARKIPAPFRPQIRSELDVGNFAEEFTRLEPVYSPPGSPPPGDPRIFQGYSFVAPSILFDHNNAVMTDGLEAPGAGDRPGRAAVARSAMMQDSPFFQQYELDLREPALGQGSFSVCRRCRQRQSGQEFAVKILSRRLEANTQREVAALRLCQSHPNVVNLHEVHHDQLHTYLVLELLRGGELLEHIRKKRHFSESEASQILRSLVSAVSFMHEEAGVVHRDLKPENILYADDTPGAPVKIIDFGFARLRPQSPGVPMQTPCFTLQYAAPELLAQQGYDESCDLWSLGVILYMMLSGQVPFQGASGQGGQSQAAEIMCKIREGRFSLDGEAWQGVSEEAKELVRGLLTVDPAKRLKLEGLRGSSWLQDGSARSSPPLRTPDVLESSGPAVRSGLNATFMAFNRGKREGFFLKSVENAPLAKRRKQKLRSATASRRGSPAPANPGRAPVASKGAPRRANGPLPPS
Chain of Ephrin type-A receptor 6 (Homo sapiens) (Q9UF33 whole entry, the tested form may be a part): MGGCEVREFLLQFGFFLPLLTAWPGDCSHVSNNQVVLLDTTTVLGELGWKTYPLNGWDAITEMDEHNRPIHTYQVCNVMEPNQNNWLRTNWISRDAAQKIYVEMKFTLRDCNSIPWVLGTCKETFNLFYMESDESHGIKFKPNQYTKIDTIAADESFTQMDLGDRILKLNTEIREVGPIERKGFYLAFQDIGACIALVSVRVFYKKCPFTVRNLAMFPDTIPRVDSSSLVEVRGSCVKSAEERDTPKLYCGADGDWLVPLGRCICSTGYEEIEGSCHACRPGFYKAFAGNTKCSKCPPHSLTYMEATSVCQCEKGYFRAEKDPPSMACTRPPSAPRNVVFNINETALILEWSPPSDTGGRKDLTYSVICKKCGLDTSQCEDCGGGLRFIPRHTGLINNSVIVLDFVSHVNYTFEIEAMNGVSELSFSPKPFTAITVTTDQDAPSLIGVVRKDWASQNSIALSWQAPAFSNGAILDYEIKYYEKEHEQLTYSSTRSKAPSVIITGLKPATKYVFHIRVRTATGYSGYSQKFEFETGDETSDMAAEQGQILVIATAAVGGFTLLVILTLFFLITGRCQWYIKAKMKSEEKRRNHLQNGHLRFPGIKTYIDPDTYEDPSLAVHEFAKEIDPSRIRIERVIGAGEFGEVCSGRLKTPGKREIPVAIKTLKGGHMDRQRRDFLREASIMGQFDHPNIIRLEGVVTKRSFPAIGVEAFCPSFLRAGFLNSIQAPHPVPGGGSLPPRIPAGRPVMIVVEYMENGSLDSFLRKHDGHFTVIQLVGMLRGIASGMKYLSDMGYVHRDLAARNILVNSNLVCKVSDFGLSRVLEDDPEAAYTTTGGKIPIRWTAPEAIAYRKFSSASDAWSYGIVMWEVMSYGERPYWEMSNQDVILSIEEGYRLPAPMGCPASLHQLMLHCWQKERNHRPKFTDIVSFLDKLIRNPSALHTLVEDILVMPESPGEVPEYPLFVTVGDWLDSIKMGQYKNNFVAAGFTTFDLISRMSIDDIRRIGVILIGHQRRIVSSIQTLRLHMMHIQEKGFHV

SMILES	Activity [1] [%]	Activity [2] [%]	Activity [3] [%]	Activity [4] [%]	Activity [5] [%]	IC50 [6] [nM]	Activity [7] [%]	Activity [8] [%]	Activity [9] [%]	Activity [10] [%]	Activity [11] [%]	Activity [12] [%]	Activity [13] [%]	Activity [14] [%]	Activity [15] [%]	Activity [16] [%]	Activity [17] [%]	Activity [18] [%]	Activity [19] [%]	Activity [20] [%]	also measured
CCC(=O)Nc1ccc(C(=O)Nc2ccc(Nc3ncc4c(n3)N(C)c3ccc(C)cc3C(=O)N4C)cc2)cc1	100	76	100	100	82	714	100	86	100	100	86	89	100	100	97	89	58	98	96	100	Activity [21]: 94%; Activity [22]: 51%; Activity [23]: 55%; Activity [24]: 93%; Activity [25]: 94%
C=CC(=O)Nc1ccc(C(=O)Nc2ccc(Nc3ncc4c(n3)N(C)c3ccc(C)cc3C(=O)N4C)cc2)cc1	100	86	99	78	100	754	99	98	100	96	100	100	87	97	79	73	73	100	95	98	Activity [21]: 93%; Activity [22]: 96%; Activity [23]: 99%; Activity [24]: 100%; Activity [25]: 100%
